Hits are enriched below; roughly 2.5% of the tested compounds scored in any of these assays.
NadD block: inhibitors of Staphylococcus aureus NadD; 360,000 tested, 0.78% active; AID 602399; inhibition, % at 20 µM; purified NadD enzyme, colorimetric absorbance read-out; in the data active = inhibition above about 26%
MsrA inh: inhibits bovine methionine sulfoxide reductase A; purified bovine MsrA, absorbance read-out; inhibition, % at 15.5 µM; 360,000 tested, 0.75% active; AID 651718;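 note: 0% = vehicle wells with enzyme and 100% = reference inhibitor wells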
NR2E3 ag-1: NR2E3 (human) agonism. GST-NR2E3/biotin-RetCOR TR-FRET, 1536-well. inhibition of corepressor binding, % at 4.78 µM. 320,000 tested, 0.12% active. AID 2300;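 active = percent inhibition above the cutoff of mean plus 3 SD of all tested compounds, set per screening campaign, cut at about 20% in these data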;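 note: 0% = DMSO wells and 100% = biotin wells as full block of FRET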
Target sequence (Q9Y5X4 whole entry, looked up): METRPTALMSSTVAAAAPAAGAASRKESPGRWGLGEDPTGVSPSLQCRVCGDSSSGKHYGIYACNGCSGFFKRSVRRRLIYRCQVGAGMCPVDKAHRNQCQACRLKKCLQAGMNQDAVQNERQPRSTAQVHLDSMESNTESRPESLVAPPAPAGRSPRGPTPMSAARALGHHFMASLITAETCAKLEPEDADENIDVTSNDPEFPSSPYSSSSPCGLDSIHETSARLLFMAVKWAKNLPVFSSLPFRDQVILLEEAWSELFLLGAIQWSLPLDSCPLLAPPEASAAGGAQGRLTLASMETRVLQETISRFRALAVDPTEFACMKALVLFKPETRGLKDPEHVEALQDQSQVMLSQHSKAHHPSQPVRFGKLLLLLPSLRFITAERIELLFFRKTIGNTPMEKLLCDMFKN
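Material: NR2E3–RetCOR corepressor complex / Amount: 1.35 nM GST-NR2E3 / Medium: Tris pH 7.5 / Compound: single nominal compound dose of 4.8 µM / Incubation: 5 h at 4 °C / Technique: TR-FRET, Eu(K)-anti-GST donor, streptavidin-D2 acceptor, ex 340, em 617/671 nm / Read-out basis: percent loss of FRET ratio relative to control wells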
GalR3 antagonist: antagonists of human GalR3; HEK293 GalR3-CNG cAMP membrane potential fluorescence; galR3 body fused to GalR1 C-terminus; inhibition, % at 3 µM; 360,000 tested, 0.44% active; AID 651719;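 active = inhibition above the screen-wide average plus 3 SD, cut at about 13% in these data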;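 note: forskolin and galanin both at EC90 stimulate the cells; cAMP rise reported by CNG channel membrane potential dye signal; 0% = forskolin plus galanin with DMSO and 100% = forskolin alone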
Target sequence (O60755 1-299 limits assumed): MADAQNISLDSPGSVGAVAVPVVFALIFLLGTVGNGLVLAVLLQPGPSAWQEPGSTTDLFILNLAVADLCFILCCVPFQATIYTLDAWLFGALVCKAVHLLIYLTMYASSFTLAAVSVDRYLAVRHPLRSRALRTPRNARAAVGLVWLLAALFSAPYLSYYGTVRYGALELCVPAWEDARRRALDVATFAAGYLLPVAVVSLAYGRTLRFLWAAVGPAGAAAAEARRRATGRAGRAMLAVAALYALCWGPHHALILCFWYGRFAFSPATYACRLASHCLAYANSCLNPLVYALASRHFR
MsrA act: activates bovine MsrA enzyme; purified bovine MsrA, absorbance read-out; activation, % at 10.6 µM; 360,000 tested, 0.3% active; in the data active = activation above about 7.5%;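 note: 0% = vehicle and 100% = reference activator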
NR2E3 ag-2: activates human NR2E3 receptor. Q9Y5X4. CHO-S Gal4-NCOR/VP16-NR2E3 two-hybrid, luciferase. inhibition of corepressor binding, % at 3.98 µM. 360,000 tested, 0.35% active. AID 602229;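 active = inhibition above the mean of all tested compounds plus 3 SD, cut at about 70% in these data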;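 note: 0% = DMSO with NR2E3 transfected cells and 100% = cells lacking NR2E3 construct; higher means lower luciferase signal from less NR2E3 corepressor binding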
NR2E3 ag confirm: NR2E3 agonism confirmed in two-hybrid assay | CHO-S mammalian two-hybrid NR2E3-NCOR, luciferase luminescence | shares compounds with NR2E3 ag-2 | 2,300 tested, 51% active | inhibition, % at 3.98 µM;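 active = average inhibition above a cutoff equal to the mean inhibition of all tested compounds plus one SD, cut at about 70% in these data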;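 note: 0% = DMSO in NR2E3 cells and 100% = DMSO in cells lacking NR2E3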
GAL4-VP16 luc: counter-screen for NR2E3 agonists: GAL4-VP16 reporter inhibitors; CHO-S GAL4-VP16 luciferase reporter, luminescence; 2,300 tested, 29% active; inhibition, % at 3.98 µM; shares compounds with NR2E3 ag-2; AID 624379;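 active = mean inhibition above a cutoff equal to the average over all tested compounds plus one standard deviation, cut at about 70% in these data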;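 note: luciferase from a UAS reporter driven by GAL4-VP16 transactivation; 0% = DMSO with VP16-transfected cells and 100% = DMSO with cells lacking VP16; higher means less reporter light so more repression of VP16 activity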
NadD inh conf: NadD (S. aureus) inhibition, single concentration confirmation; shares compounds with NadD block; purified S. aureus NadD, colorimetric enzyme assay; inhibition, % at 20 µM; 2,000 tested, 13% active; in the data active = inhibition mostly above about 42%, no sharp cut-off; inactive = mostly below about 42%
MsrA conf: bovine MsrA inhibition, confirmed | shares compounds with MsrA inh | purified bovine MsrA, absorbance read-out | inhibition, % at 15.5 µM | 2,300 tested, 41% active;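 note: coupled to thioredoxin reductase with NADPH and selenocystamine and DMSO as substrate; 0% = vehicle only and 100% = full effect of reference inhibitor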
GalR3 antag conf: confirmation of human galanin receptor 3 antagonists | 1,600 tested, 59% active | inhibition, % at 3 µM | AID 652245 | HEK293 GalR3 CNG cAMP biosensor, membrane potential fluorescence; galR3 fused to GalR1 carboxy tail; challenged with forskolin and galanin at EC90 | shares compounds with GalR3 antagonist;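 active = inhibition above the primary screen's cutoff, the mean inhibition of all screened compounds plus 3 SD, cut at about 13% in these data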;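 note: 0% = forskolin plus galanin and 100% = forskolin alone with DMSO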
CNG parental: counter-screen for GalR3 antagonists: nonspecific agonists in parental HEK-CNG cells | shares compounds with GalR3 antagonist | HEK293-CNG parental cells, cAMP membrane potential fluorescence; normalised: DMSO wells 0%, forskolin wells 100% | activation, % at 3 µM | 1,600 tested, 10% active; in the data active = activation above about 1.3%
An asterisk follows results filed as active; · = no result shown. Cut-off read from the data, not from the text of the source, unless noted: active = inhibition above about 4.5%; inactive = the rest.

SMILES	NadD block	MsrA inh	NR2E3 ag-1	GalR3 antagonist	MsrA act	NR2E3 ag-2	NR2E3 ag confirm	GAL4-VP16 luc	GalR3 antag conf	CNG parental	others
CSc1nc(-c2ccc(Cl)cc2)c(C#N)c(=O)[nH]1	7	0	12	-6	-2	-27	·	·	·	·
Cc1ccc(OCCN2CCN(c3ncnc4sc(C)c(C)c34)CC2)cc1	0	1	2	101*	-5	92*	98*	93*	104*	0
O=C1c2ccccc2C(=O)c2c1oc(C(F)(F)F)c2C(=O)c1ccccc1	-5	51*	4	-2	2	112*	98*	87*	·	·	MsrA conf=58*
COc1ccccc1S(=O)Cc1ccc(C(=O)NC2CCCC2)o1 (stereo unspecified)	-5	1	0	-1	-4	24	·	·	·	·
O=S(=O)(NCC1CCCO1)c1ccc(-c2ccc(S(=O)(=O)NCC3CCCO3)cc2)cc1 (stereo unspecified)	3	2	3	97*	-3	67	92*	73*	106*	-1
CCOC(=O)c1c(-c2ccsc2)csc1N	0	0	3	-1	-7	2	·	·	·	·
O=C(Cc1ccc(F)cc1)N(c1ccccc1)C1C=CS(=O)(=O)C1 (stereo unspecified)	1	0	-2	-4	-3	7	·	·	·	·
CCc1ccc2c(c1)NC(=O)C2(C)Cc1ccc(C(F)(F)F)o1 (stereo unspecified)	-3	-1	·	-8	-2	-5	·	·	·	·
Cc1cc(C(=O)NC2CCCc3c2cnn3-c2ccc(C(C)(C)C)cc2)nn1C (stereo unspecified)	5	-2	-5	97*	-6	101*	94*	82*	106*	-1
COc1cccc2c1C(=O)c1c(O)c3c(c(O)c1C2=O)C[C@@](O)(C(=O)CO)C[C@@H]3O[C@H]1C[C@H](N)[C@H](O)[C@H](C)O1	19	-1	1	-6	-1	-71	·	·	·	·
Cc1cc(/C=N/n2cnnc2)c(C)n1-c1ccc(OCc2ccc(Cl)cc2)cc1	5	0	3	41*	-3	102*	98*	87*	64*	1
Cc1ccc(S(=O)(=O)Nc2ccccc2C(=O)Nc2nc(-c3ccc(F)cc3)cs2)cc1	32*	0	-3	90*	-4	94*	98*	84*	114*	-1	NadD inh conf=48*
CCN(CC)c1ccc(/C=N/NC(=O)C(O)c2ccccc2)cc1 (stereo unspecified)	-1	3	1	-4	-4	-25	·	·	·	·
COc1ccccc1CNc1nc(NCc2ccc(C)cc2C)c2sccc2n1	26	·	·	·	-9	55	65	61	·	·
O=C(CCCN1C(=O)S/C(=C\c2ccccc2)C1=O)NNC(=O)c1ccccc1O	4	4.7*	8	-2	-6	50	60	53	·	·	MsrA conf=4
C#Cc1cccc(Nc2nc(NCc3ccccc3OC)nc3ccsc23)c1	12	18*	·	-7	-2	68	92*	75*	·	·	MsrA conf=11*
CCCCN(CCCC)c1ccc(C(=O)c2ccccc2C(=O)O)c(O)c1	12	3	-1	-2	-14	50	9	33	·	·
COc1ccc(CCNC(=O)c2ccc3ccccc3n2)cc1OC	-1	0	6	-5	1	-22	·	·	·	·
O=C(Nc1nnc(C2CC2)s1)c1ccc(Cl)c(S(=O)(=O)N2CCc3ccccc3C2)c1	33*	0	0	-1	-3	-14	·	·	·	·	NadD inh conf=-1
O=C(COc1ccc(-c2ccccc2)cc1)N/N=C/c1cc(O)ccc1Br	31*	0	-6	0	-9	-1	·	·	·	·	NadD inh conf=29
Cc1cccc(C2(c3cccc(C)c3)CC2C(=O)Nc2ccc([N+](=O)[O-])cc2O)c1 (stereo unspecified)	30*	1	-4	-4	-1	86*	74*	67	·	·	NadD inh conf=50*
FC(F)(F)c1ccccc1-n1c(-c2ccco2)n[nH]c1=S	7	0	0	-8	0	63	20	3	·	·
c1ccc(CCNc2ccnc3cc4ccccc4cc23)cc1	9	1	·	19*	-1	93*	97*	82*	-7	3.3*
CC(C)CC(C(=O)Nc1oc(-c2ccccc2)c(-c2ccccc2)c1C#N)N1C(=O)c2ccccc2C1=O (stereo unspecified)	36*	0	2	-1	-3	-16	·	·	·	·	NadD inh conf=13
Cc1ccc(Cl)cc1NC(=O)C[n+]1ccc(Cc2ccc([N+](=O)[O-])cc2)cc1	3	6.6*	0	0	-3	3	·	·	·	·	MsrA conf=1
SMILES	NadD block	MsrA inh	NR2E3 ag-1	GalR3 antagonist	MsrA act	NR2E3 ag-2	NR2E3 ag confirm	GAL4-VP16 luc	GalR3 antag conf	CNG parental	others
Clc1ccccc1Cn1nnc2c(Nc3ccccc3)ncnc21	1	·	-3	·	0	-84	·	·	·	·
Cc1ccccc1C(=O)N1CCN(c2ccc(NC(=O)CSc3ccc(Cl)cc3)cc2)CC1	8	2	1	-6	1	57	59	66	·	·
Cc1ccc(NC(=O)c2ccccc2NS(=O)(=O)c2ccc(Cl)s2)cc1	-4	-1	1	17*	-3	95*	97*	79*	33*	1
CCCCCC[n+]1ccccc1/C=C/c1ccc(N(C)C)cc1	-1	1	·	16*	-1	88*	98*	80*	16*	41*
COc1ccc(NS(=O)(=O)c2cccc(NC(=O)c3ccc(Cl)nc3)c2)cc1	-1	-1	5	82*	-3	83*	84*	78*	96*	0
CCc1cc2c(=O)nc3n(c2s1)Cc1ccccc1/C3=C(/O)c1ccc(F)cc1	36*	0	0	8	-3	69	-19	-4	·	·	NadD inh conf=10
CC(C)C(CCNCc1ccccn1)c1ccc(Cl)cc1 (stereo unspecified)	-4	-1	-4	-18	0	-16	·	·	·	·

Screens (PubChem BioAssay)
